Screens: PubChem BioAssay, several laboratories
An excerpt weighted towards active compounds, which were near 3.6% of everything screened.
GRIN3A LBD mod: modulates the human NR3A ligand-binding domain | NR3A LBD differential scanning fluorimetry, Tm shift; 0% = protein alone, 100% = glycine-bound protein | 340,000 tested, 2.5% active | Tm shift relative to glycine control, % at 25 µM;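 active means melting temperature shift of at least 10% of the positive control shift, at one fixed dose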
UCH37 DUB inh: human UCH37 deubiquitinating enzyme inhibition; purified proteasome/UCH37, Ub-AMC cleavage fluorescence; inhibition, % (no concentration beside the values); 330,000 tested, 0.33% active;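 active means mean inhibition over replicate wells above about 20%, limit read from the data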;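 further: 0% = compound-free wells with enzyme and 100% = wells lacking proteasome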
Target sequence (Q9Y5K5 whole entry, looked up): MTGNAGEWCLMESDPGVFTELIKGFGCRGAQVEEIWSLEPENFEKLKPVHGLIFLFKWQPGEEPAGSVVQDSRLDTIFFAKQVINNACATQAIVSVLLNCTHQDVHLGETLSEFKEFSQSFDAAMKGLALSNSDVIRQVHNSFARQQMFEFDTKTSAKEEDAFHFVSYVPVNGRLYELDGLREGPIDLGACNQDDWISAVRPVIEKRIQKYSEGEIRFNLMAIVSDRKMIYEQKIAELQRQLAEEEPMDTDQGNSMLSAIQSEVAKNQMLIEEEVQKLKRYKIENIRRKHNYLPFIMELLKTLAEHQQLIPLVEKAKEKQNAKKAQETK
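Material: Human UCH37 enzyme supplied as purified proteasome complex | Schedule: 30 min preincubation with enzyme, 25 min cleavage at room temperature | Detection: AMC fluorescence 355/460 nm | Measure: % inhibition of Ub-AMC cleavage fluorescence | Controls: Wells without proteasome as full block, compound-free enzyme plus substrate as uninhibited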
SENP1 inh: inhibitors of human SENP1 SUMO protease catalytic domain; 360,000 tested, 0.21% active; inhibition, % at 10 µM; AID 624204; recombinant SENP1 catalytic domain, CyPet-SUMO1-YPet FRET cleavage;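 active means inhibition at least 30% at 10 µM, raw YFP signal under a set limit, fluorescence ratio 0.5 to 1.5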;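 further: 0% = enzyme with DMSO and 100% = no enzyme wells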
Target sequence (Q9P0U3 419-644 limits assumed): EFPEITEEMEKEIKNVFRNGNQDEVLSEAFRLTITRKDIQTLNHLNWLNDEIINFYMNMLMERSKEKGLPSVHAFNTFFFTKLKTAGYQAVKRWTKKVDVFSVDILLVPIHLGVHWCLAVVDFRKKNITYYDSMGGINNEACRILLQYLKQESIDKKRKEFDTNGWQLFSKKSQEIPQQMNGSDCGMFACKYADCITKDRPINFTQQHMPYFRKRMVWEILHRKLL
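Assay system: hSENP1 catalytic domain, recombinant. Amount: SENP1 enzyme, 20 pM final. Schedule: 50 min reaction, RT, dark. Technique: FRET, CFP and YFP emission. Control set: no-enzyme wells low, DMSO-plus-enzyme wells high control.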
NadD inh: blocks S. aureus nicotinate mononucleotide adenylyltransferase. purified NadD enzyme, colorimetric absorbance read-out. inhibition, % at 20 µM. 360,000 tested, 0.78% active. AID 602399; in the data active means inhibition above about 26%
ATG4B inh: ATG4B (human) cysteine protease inhibition | AID 504462 | inhibition, % at 8.33 µM | 340,000 tested, 0.51% active | Q9Y4P1 | ATG4B cleavage of LC3-PLA2, NBD-HPC fluorescence, 1 h; in the data active means inhibition above about 40%
PLA2 counter: counter-screen for ATG4B inhibitors: human phospholipase A2; shares compounds with ATG4B inh; purified PLA2, NBD-C6-HPC fluorescence, 45 min; inhibition, % at 8.33 µM; 1,600 tested, 66% active; in the data active means inhibition above about 50%
Numbers without * were called inactive; i = inactive; · = not tested or not shown.

SMILES | GRIN3A LBD mod | UCH37 DUB inh | SENP1 inh | NadD inh | ATG4B inh | others
COc1ccccc1NS(=O)(=O)c1ccc(Cl)c(NC(=O)c2sc3cc(Cl)ccc3c2Cl)c1 | -1 | 4 | 1 | 25 | 1
CCC1SC(=NN=Cc2ccco2)N(Cc2ccc(F)cc2)C1=O (configuration not stated) | · | 3 | · | · | ·
Cc1cc(N/N=C/c2cccc(F)c2)nc(NCc2ccccc2)n1 | 15* | · | -1 | -6 | 73* | PLA2 counter=80*
NC(=O)Cn1cc(C=NNC(=O)c2ccc(Cn3cc(Cl)cn3)o2)c(-c2ccccc2)n1 | · | -25 | · | · | ·
COc1cccc(-c2sc3ccc(OC)cc3c2-c2ccc(OCCN3CCOCC3)cc2)c1 | 2 | · | 1 | -4 | -5
S=C(Nc1ccc(Cl)cc1Cl)Nc1ccccc1Oc1ccccc1 | 2 | 6 | 1 | -2 | 72* | PLA2 counter=79*
O=C(CCCn1c(=S)[nH]c2cc3c(cc2c1=O)OCO3)N1CCN(c2ccccc2F)CC1 | 0 | -3 | -2 | 11 | 51* | PLA2 counter=54*
CCOC(=O)C1=C(c2ccccc2)NC(SCC(=O)Nc2ccccc2C)=C(C#N)C1c1ccco1 (configuration not stated) | -6 | 0 | 0 | 5 | 66* | PLA2 counter=72*
CC1CCN(C(=O)c2ccc3c(c2)NC(=O)/C(=C/c2ccccc2)S3)CC1 | -3 | 2 | -4 | 3 | 56* | PLA2 counter=76*
FC(F)Sc1ccc(NC(=S)NCc2ccccc2)cc1 | 12* | 0 | 0 | -2 | 44* | PLA2 counter=60*
COc1cccc(-c2nc(-c3ccc(C(=O)O)cc3)no2)c1 | -1 | 0 | 2 | -9 | 9
O=[N+]([O-])c1ccccc1-c1cc(-c2cc(Cl)ccc2O)n[nH]1 | 18* | 5 | -5 | -1 | 88* | PLA2 counter=85*
COc1cccc(C2CC(c3cccs3)=NN2C(=O)CSc2nc3ccccc3s2)c1OC (configuration not stated) | -1 | -37 | -1 | 5 | -4
Cc1ccc(C)c(Nc2cc(C)nc(-c3ccccc3O)n2)c1 | 5 | -10 | 2 | -2 | 13
CON=C(CS(=O)(=O)c1ccc(C)cc1)c1ccc(OC)cc1 | · | 2 | · | · | ·
Cc1ccc(N2C(=O)c3ccccc3C2=O)cc1Cl | 12* | -1 | 1 | -3 | 30
Cc1ccc(C=NNC(=O)Cn2cnc3ccccc32)cc1 | · | 3 | · | · | ·
C/C(CC(=O)Nc1ccccc1-c1ccccc1)=N\NC(=O)COc1ccc(C)cc1Br | -4 | · | -1 | -3 | 72* | PLA2 counter=78*
S=c1[nH]nc(-c2cc(-c3ccco3)[nH]n2)n1-c1ccccc1Cl | -1 | 2 | -1 | 13 | 50* | PLA2 counter=-7
O=C(CSc1nc2ccccc2c(=O)n1-c1ccc(F)cc1)NCc1ccco1 | 1 | 2 | 0 | 5 | 19
Fc1ccc(NC(=S)Nc2ccccc2OC(F)F)cc1Cl | 5 | 4 | -1 | -9 | 48* | PLA2 counter=59*
O=C(Nc1cccc([N+](=O)[O-])c1)C1C2CC/C=C\CCC21 (configuration not stated) | -3 | 2 | 2 | -2 | 54* | PLA2 counter=66*
Cc1cccc(NC(=O)COC(=O)c2n[nH]c3ccccc23)c1C | 0 | 1 | -3 | -1 | 45* | PLA2 counter=52*
COc1ccc(C(=O)NC(=S)Nc2ccccc2[N+](=O)[O-])cc1OC | 9 | 6 | 1 | -3 | -9
Cc1csc(NC(=O)Cc2c(F)cccc2Cl)n1 | -1 | · | 0 | 0 | 2
SMILES | GRIN3A LBD mod | UCH37 DUB inh | SENP1 inh | NadD inh | ATG4B inh | others
CN(CC(=O)Nc1ccc(F)cc1)C(=O)c1cn(-c2ccccc2)nc1-c1cccs1 | 24* | 1 | -1 | -4 | -12
CC1Oc2cc3oc4c(O)c(O)ccc4c(=O)c3c(O)c2C1(C)C (configuration not stated) | 20* | 4 | -4 | 9 | -3
Cc1ncc(CO)c(C=NNC(=O)c2cccc(S(=O)(=O)N3CCCC3)c2)c1O | · | -78 | · | · | ·
O=C(NN=Cc1ccc2c(c1)OCO2)c1cccs1 | · | 9 | · | · | ·
CCN(CC)c1ccc(NC(=O)/C=C/c2cc(Br)ccc2OC)cc1 | -2 | -5 | 12 | 7 | 0
O=C(O)c1ccccc1NS(=O)(=O)c1ccc(NNC(=S)Nc2ccc(OC(F)F)cc2)c([N+](=O)[O-])c1 | 6 | 9 | 2 | 16 | 51* | PLA2 counter=64*
CCC(C)NC(=O)C1CCN(S(=O)(=O)c2ccc3[nH]c(=O)ccc3c2)CC1 (configuration not stated) | 2 | 5 | -3 | 1 | -4
O=C(CN1C(=O)S/C(=C\c2ccccn2)C1=O)Nc1ccccc1 | 0 | 4 | -1 | -6 | -5
Cc1cc(=O)oc2cc(OCC(=O)Nc3cccc(S(=O)(=O)N(C)C)c3)ccc12 | 0 | · | -1 | -2 | 40* | PLA2 counter=-1
NC(=S)Nc1ccc2cn[nH]c2c1 | -2 | 1 | 2 | 0 | -3
Cn1cccc1C=NNC(=O)c1cc2ccccc2cc1O | · | 4 | · | · | ·
COc1ccc(C(=O)CC(=O)c2ccccc2O)cc1OC | 15* | -6 | 2 | -2 | -2
O=C(Nc1ccc(Cl)cc1)NC1CCCCC1Cc1ccco1 (configuration not stated) | 5 | 5 | -3 | -3 | 70* | PLA2 counter=80*
C=CCNC(=O)CC(=O)NN=Cc1ccccc1F | · | 7 | · | · | ·
CCOC(=O)c1sc(=NC(=O)c2ccccc2)n(C)c1C | 0 | -3 | 0 | -4 | 0
Cc1nn(-c2ccccc2)c(Cl)c1C=NNC(=O)CCNc1n[nH]c(=O)[nH]c1=O | · | 1 | · | · | ·
O=C(CSc1nc2c(c(=O)n1-c1ccc(Cl)cc1)SCC2)Nc1nccs1 | 15* | 0 | 2 | 7 | 61* | PLA2 counter=80*
S=C(Nc1ccccc1Oc1ccccc1)Nc1cccc(Cl)c1Cl | -3 | 5 | -1 | 1 | 88* | PLA2 counter=95*
O=S(Cc1ccccc1)CC(O)(c1ccc(Cl)cc1)c1ccc(Cl)cc1 (configuration not stated) | -16 | 6 | 1 | -7 | 55* | PLA2 counter=60*
Cc1ccc2nc(/C(C#N)=C/c3ccccc3C(=O)O)[nH]c2c1 | -1 | -23 | -41 | -1 | 10
COc1ccc(C=NNc2ncc(Br)cn2)c(OC)c1 | · | 4 | · | · | ·
